Experimental data as given in ChEMBL document CHEMBL2417469, “Synthesis of novel analogs of 2-pyrazoline obtained from [(7-chloroquinolin-4-yl)amino]chalcones and hydrazine as potential antitumor and antimalarial agents” (Eur J Med Chem, 2013).

How the values were obtained:
[1] = tested on: SW-620; assay: Cytotoxicity against human SW620 cells after 48 hrs by SRB assay; type: functional; conditions: SW-620, 48 h
Procedure, shortened: (§1)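 NCI 60-cell screen. Cells grew 24 h (37 °C, 5% CO2) before compound was added. Compounds were in DMSO and diluted in medium with gentamicin, then tested at five levels (100, 10, 1.0, 0.1, 0.01 µM) with 48 h continuous exposure. Adherent cells were fixed with TCA (10% final) and stained with 0.4% SRB, absorbance read at 515 nm. A time-zero plate was included. LC50 is the concentration giving 50% loss of protein relative to time zero.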

[2] = tested on: SF-268; assay: Cytotoxicity against human SF268 cells after 48 hrs by SRB assay; type: functional; conditions: SF-268, 48 h
Procedure, shortened: (§2)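 NCI 60-cell-line screen. Cells preincubated 24 h at 37 °C, 5% CO2; time-zero plates TCA-fixed. Compounds dissolved in DMSO and tested at five concentrations (100, 10, 1.0, 0.1, 0.01 µM) for 48 h continuous exposure. Adherent cells fixed with cold TCA (10% final), then SRB stained; absorbance at 515 nm. GI50, TGI and LC50 calculated from growth relative to time-zero and untreated controls.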

[3] = tested on: SNB-19; assay: Cytotoxicity against human SNB19 cells after 48 hrs by SRB assay; type: functional; conditions: SNB-19, 48 h; procedure, shortened: as §1
[4] = tested on: SK-MEL-28; assay: Cytotoxicity against human SK-MEL-28 cells after 48 hrs by SRB assay; type: functional; conditions: SK-MEL-28, 48 h; procedure, shortened: as §2
[5] = Toxicity in RBC (unknown origin) assessed as hemolysis after 48 hrs at 20 to 80 ug/ml by spectrophotometry; type: cell-based, Erythrocyte; conditions: red blood cells (RBC); read-out: Activity
Procedure, shortened: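 Red blood cells at 5% hematocrit in RPMI 1640 exposed to 20, 40 and 80 µg/mL for 48 h at 37 °C; free hemoglobin read spectrophotometrically at 542 nm.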

[6] = tested on: SK-MEL-2; assay: Cytotoxicity against human SK-MEL-2 cells after 48 hrs by SRB assay; type: functional; conditions: SK-MEL-2, 48 h; procedure, shortened: as §2
[7] = tested on: CAKI-1; assay: Cytotoxicity against human Caki1 cells after 48 hrs by SRB assay; type: functional; conditions: CAKI-1, 48 h; procedure, shortened: as §2
[8] = tested on: HOP-62; assay: Cytotoxicity against human HOP62 cells after 48 hrs by SRB assay; type: functional; conditions: HOP-62, 48 h; procedure, shortened: as §2
[9] = tested on: HCC 2998; assay: Cytotoxicity against human HCC2998 cells after 48 hrs by SRB assay; type: functional; conditions: HCC 2998, 48 h; procedure, shortened: as §2
[10] = tested on: LOX IMVI; assay: Cytotoxicity against human LOXIMVI cells after 48 hrs by SRB assay; type: functional; procedure, shortened: as §2
[11] = tested on: T47D; assay: Cytotoxicity against human T47D cells after 48 hrs by SRB assay; type: functional; procedure, shortened: as §1
[12] = Cytotoxicity against human EKVX cells after 48 hrs by SRB assay; type: functional; procedure, shortened: as §2
[13] = tested on: RXF 393; assay: Cytotoxicity against human RXF393 cells after 48 hrs by SRB assay; type: functional; conditions: RXF 393, 48 h; procedure, shortened: as §2
[14] = tested on: HOP-92; assay: Cytotoxicity against human HOP92 cells after 48 hrs by SRB assay; type: functional; conditions: HOP-92, 48 h; procedure, shortened: as §2
[15] = tested on: A549; assay: Cytotoxicity against human A549/ATCC cells after 48 hrs by SRB assay; type: functional; conditions: A549, 48 h; procedure, shortened: as §2
[16] = tested on: HT-29; assay: Cytotoxicity against human HT-29 cells after 48 hrs by SRB assay; type: functional; conditions: HT-29, 48 h; procedure, shortened: as §2
[17] = tested on: Plasmodium falciparum; assay: Antimalarial activity against Plasmodium falciparum NF54 infected in human serum after 48 hrs by fluorometric method; type: functional, organism-based
Procedure, shortened: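 Asynchronous P. falciparum NF54 cultures at 1.5–2% parasitemia, 5% hematocrit in RPMI with 10% human serum; equal volumes of parasite suspension and compound dilutions (from 100 µg/mL stock) incubated 48 h, 37 °C, 90% N2/5% CO2/5% O2. DNA extracted with proteinase K lysis, stained with ethidium bromide; fluorescence-based viability vs compound-free control. IC50 by Probit; triplicate.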

[18] = tested on: KM12; assay: Cytotoxicity against human KM12 cells after 48 hrs by SRB assay; type: functional; conditions: KM12, 48 h; procedure, shortened: as §2
[19] = tested on: COLO 205; assay: Cytotoxicity against human COLO205 cells after 48 hrs by SRB assay; type: functional; conditions: COLO 205, 48 h; procedure, shortened: as §2
[20] = tested on: OVCAR-8; assay: Cytotoxicity against human OVCAR8 cells after 48 hrs by SRB assay; type: functional; conditions: OVCAR-8, 48 h; procedure, shortened: as §2
[21] = tested on: SN12C; assay: Cytotoxicity against human SN12C cells after 48 hrs by SRB assay; type: functional; procedure, shortened: as §2
[22] = tested on: IGROV-1; assay: Cytotoxicity against human IGROV1 cells after 48 hrs by SRB assay; type: functional; conditions: IGROV-1, 48 h; procedure, shortened: as §2
[23] = tested on: NCI-H226; assay: Cytotoxicity against human NCI-H226 cells after 48 hrs by SRB assay; type: functional; conditions: NCI-H226, 48 h; procedure, shortened: as §2
[24] = tested on: UACC-257; assay: Cytotoxicity against human UACC257 cells after 48 hrs by SRB assay; type: functional; conditions: UACC-257, 48 h; procedure, shortened: as §1
[25] = tested on: NCI-H322M; assay: Cytotoxicity against human NCI-H322M cells after 48 hrs by SRB assay; type: functional; procedure, shortened: as §2
[26] = tested on: UACC-62; assay: Cytotoxicity against human UACC62 cells after 48 hrs by SRB assay; type: functional; conditions: UACC-62, 48 h; procedure, shortened: as §1
[27] = read-out: LC50 (the source's name)

CC(=O)N1N=C(c2ccc(Nc3ccnc4cc(Cl)ccc34)cc2)CC1c1ccc(Cl)cc1 (centres undefined)
3.4%: hemolysis at 48 h [5]
4.88 µM: GI50 [4]
6.59 µM: GI50 [18]
1.57 µM: GI50 [11]
5.4 µM: GI50 [16]
5.07 µM: GI50 [13]
9.1 µM: GI50 [2]
54.6 µg/mL: IC50 [17]
100 µM: GI50 [1]
30.7 µM: GI50 [21]
3.15 µM: GI50 [10]
5.93 µM: GI50 [19]
8.81 µM: GI50 [15]
2.95 µM: GI50 [26]
> 100 µM: LC50 [1] | LC50 [2] | GI50 [3] | LC50 [3] | CC50 [4, 27] | GI50 [6] | LC50 [6] | GI50 [7] | LC50 [7] | GI50 [8] | LC50 (50% lethal concentration) [8] | GI50 [9] | LC50 [9] | LC50 [10] | LC50 (concentration giving 50% cell kill relative to time zero) [11] | LC50 [12] | LC50 (concentration killing 50% of cells) [13] | GI50 [14] | LC50 (concentration killing 50% of cells) [14] | CC50 [15, 27] | LC50 [16] | LC50 (concentration killing 50% of cells) [18] | LC50 [19] | GI50 [20] | LC50 (50% net cell kill) [20] | LC50 (50% net cell kill relative to time zero) [21] | GI50 [22] | LC50 (concentration killing 50% of cells relative to time zero) [22] | GI50 [23] | LC50 (50% lethal concentration) [23] | GI50 [24] | LC50 [24] | GI50 [25] | LC50 (50% lethal concentration) [25] | CC50 [26, 27]
